Test results published in ChEMBL document CHEMBL4138104, “Indole carboxylic acid esters of melampomagnolide B are potent anticancer agents against both hematological and solid tumor cells” (Eur J Med Chem, 2017).
pEC50: −log10 of the molar value.

Assays:
Type in all cases: functional
[1] = tested on: CCRF-CEM; experiment: Growth inhibition of human CCRF-CEM cells incubated for 48 hrs by sulforhodamine B assay
Method in brief: (§1)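 NCI-60 screen. Compounds were dosed at five concentrations spanning 10^-4 to 10^-8 M for 48 h at 37 °C. Cells were TCA-fixed, stained with 0.4% SRB and read at 515 nm against time-zero and vehicle controls. GI50 is the concentration giving a 50% reduction in net protein increase.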

[2] = tested on: HL-60(TB); experiment: Growth inhibition of human HL-60(TB) cells incubated for 48 hrs by sulforhodamine B assay; conditions: HL-60, 48 h
Method in brief: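 Performed at NCI's 60-line screen. Cells grown in RPMI with 5% FBS and 2 mM L-glutamine, plated 5,000–40,000 cells/well and incubated 24 h at 37 °C before compound addition. DMSO stocks were diluted in medium with gentamicin, and five concentrations spanning 10^-4 to 10^-8 M were tested. Exposure was 48 h. Cells were fixed with TCA, stained with SRB, and read at 515 nm. GI50 taken from log dose-response curves as 50% reduction in net protein increase versus control.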

[3] = tested on: K562; experiment: Growth inhibition of human K562 cells incubated for 48 hrs by sulforhodamine B assay; conditions: K562, 48 h; method in brief: as §1
[4] = tested on: MOLT-4; experiment: Growth inhibition of human MOLT4 cells incubated for 48 hrs by sulforhodamine B assay; conditions: MOLT-4, 48 h; method in brief: as §1
[5] = tested on: RPMI-8226; experiment: Growth inhibition of human RPMI8226 cells incubated for 48 hrs by sulforhodamine B assay; conditions: RPMI-8226, 48 h; method in brief: as §1
[6] = tested on: A549; experiment: Growth inhibition of human A549/ATCC cells incubated for 48 hrs by sulforhodamine B assay; conditions: A549, 48 h; method in brief: as §1
[7] = tested on: HOP-92; experiment: Growth inhibition of human HOP92 cells incubated for 48 hrs by sulforhodamine B assay; conditions: HOP-92, 48 h; method in brief: as §1
[8] = tested on: NCI-H226; experiment: Growth inhibition of human NCI-H226 cells incubated for 48 hrs by sulforhodamine B assay; conditions: NCI-H226, 48 h; method in brief: as §1
[9] = tested on: NCI-H23; experiment: Growth inhibition of human NCI-H23 cells incubated for 48 hrs by sulforhodamine B assay; conditions: NCI-H23, 48 h; method in brief: as §1
[10] = tested on: NCI-H322M; experiment: Growth inhibition of human NCI-H322M cells incubated for 48 hrs by sulforhodamine B assay; method in brief: as §1
[11] = tested on: NCI-H460; experiment: Growth inhibition of human NCI-H460 cells incubated for 48 hrs by sulforhodamine B assay; conditions: NCI-H460, 48 h; method in brief: as §1
[12] = tested on: NCI-H522; experiment: Growth inhibition of human NCI-H522 cells incubated for 48 hrs by sulforhodamine B assay; conditions: NCI-H522, 48 h; method in brief: as §1
[13] = tested on: HCC 2998; experiment: Growth inhibition of human HCC2998 cells incubated for 48 hrs by sulforhodamine B assay; conditions: HCC 2998, 48 h; method in brief: as §1
[14] = tested on: HCT-116; experiment: Growth inhibition of human HCT116 cells incubated for 48 hrs by sulforhodamine B assay; conditions: HCT-116, 48 h; method in brief: as §1
[15] = tested on: HCT-15; experiment: Growth inhibition of human HCT15 cells incubated for 48 hrs by sulforhodamine B assay; conditions: HCT-15, 48 h; method in brief: as §1
[16] = tested on: HT-29; experiment: Growth inhibition of human HT-29 cells incubated for 48 hrs by sulforhodamine B assay; conditions: HT-29, 48 h; method in brief: as §1
[17] = tested on: KM12; experiment: Growth inhibition of human KM12 cells incubated for 48 hrs by sulforhodamine B assay; conditions: KM12, 48 h; method in brief: as §1
[18] = tested on: SW-620; experiment: Growth inhibition of human SW620 cells incubated for 48 hrs by sulforhodamine B assay; conditions: SW-620, 48 h
Method in brief: (§2)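 NCI-60 screen run at NCI. Cells grown in RPMI medium with 5% FBS and 2 mM L-glutamine, plated at 5,000–40,000 cells/well, and preincubated 24 h at 37 °C. Time-zero plates were TCA-fixed. Compounds came from DMSO stocks and were tested at five concentrations from 10^-4 to 10^-8 M for 48 h. Cells were then TCA-fixed, stained with 0.4% SRB, and OD read at 515 nm. GI50 is the concentration giving a 50% reduction in net protein increase versus control.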

[19] = tested on: SF-268; experiment: Growth inhibition of human SF268 cells incubated for 48 hrs by sulforhodamine B assay; conditions: SF-268, 48 h; method in brief: as §1
[20] = tested on: SF-295; experiment: Growth inhibition of human SF295 cells incubated for 48 hrs by sulforhodamine B assay; conditions: SF-295, 48 h; method in brief: as §1
[21] = tested on: SF-539; experiment: Growth inhibition of human SF539 cells incubated for 48 hrs by sulforhodamine B assay; conditions: SF-539, 48 h; method in brief: as §1
[22] = tested on: SNB-19; experiment: Growth inhibition of human SNB19 cells incubated for 48 hrs by sulforhodamine B assay; conditions: SNB-19, 48 h; method in brief: as §2
[23] = tested on: U-251; experiment: Growth inhibition of human U251 cells incubated for 48 hrs by sulforhodamine B assay; conditions: U-251, 48 h; method in brief: as §2
[24] = tested on: LOX IMVI; experiment: Growth inhibition of human LOXIMVI cells incubated for 48 hrs by sulforhodamine B assay; method in brief: as §1
[25] = tested on: Malme-3M; experiment: Growth inhibition of human MALME-3M cells incubated for 48 hrs by sulforhodamine B assay; method in brief: as §1
[26] = tested on: SK-MEL-28; experiment: Growth inhibition of human SK-MEL-28 cells incubated for 48 hrs by sulforhodamine B assay; conditions: SK-MEL-28, 48 h; method in brief: as §1
[27] = tested on: UACC-257; experiment: Growth inhibition of human UACC257 cells incubated for 48 hrs by sulforhodamine B assay; conditions: UACC-257, 48 h; method in brief: as §2
[28] = tested on: UACC-62; experiment: Growth inhibition of human UACC62 cells incubated for 48 hrs by sulforhodamine B assay; conditions: UACC-62, 48 h; method in brief: as §2
[29] = tested on: OVCAR-5; experiment: Growth inhibition of human OVCAR5 cells incubated for 48 hrs by sulforhodamine B assay; conditions: OVCAR-5, 48 h; method in brief: as §1
[30] = tested on: OVCAR-8; experiment: Growth inhibition of human OVCAR8 cells incubated for 48 hrs by sulforhodamine B assay; conditions: OVCAR-8, 48 h; method in brief: as §1
[31] = tested on: NCI/ADR-RES; experiment: Growth inhibition of human NCI/ADR-RES cells incubated for 48 hrs by sulforhodamine B assay; method in brief: as §1
[32] = tested on: A498; experiment: Growth inhibition of human A498 cells incubated for 48 hrs by sulforhodamine B assay; conditions: A498, 48 h; method in brief: as §1
[33] = tested on: RXF 393; experiment: Growth inhibition of human RXF393 cells incubated for 48 hrs by sulforhodamine B assay; conditions: RXF 393, 48 h; method in brief: as §1
[34] = tested on: SN12C; experiment: Growth inhibition of human SN12C cells incubated for 48 hrs by sulforhodamine B assay; method in brief: as §1
[35] = tested on: UO-31; experiment: Growth inhibition of human UO31 cells incubated for 48 hrs by sulforhodamine B assay; conditions: UO-31, 48 h; method in brief: as §2
[36] = tested on: MCF7; experiment: Growth inhibition of human MCF7 cells incubated for 48 hrs by sulforhodamine B assay; conditions: MCF7, 48 h; method in brief: as §1
[37] = Cytotoxicity against human M9-ENL1 cells assessed as reduction in cell viability by trypan blue staining-based assay
Method in brief: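 M9-ENL1 AML cells (MLL-ENL-transduced human blood cells) plated at 10^6 cells/mL in alpha-MEM with 5% human plasma, 20% FBS, SCF, IL-3, IL-7 and FLT3. Drug diluted from DMSO stock into PBS, final DMSO ≤0.5%. After 24 h exposure, dead cells assessed by trypan blue and by flow cytometry (Annexin V/PI or Annexin V/7-AAD). Viability normalized to vehicle; EC50 from dose-response curves; triplicate.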

C=C1C(=O)O[C@@H]2[C@H]3O[C@]3(C)CC/C=C(/COC(=O)CCCc3c[nH]c4ccccc34)CC[C@@H]12
GI50 [1]: 750 nM
GI50 [2]: 1630 nM
GI50 [3]: 2600 nM
GI50 [4]: 1530 nM
GI50 [5]: 2310 nM
GI50 [6]: 5470 nM
GI50 [7]: 1680 nM
GI50 [8]: 2040 nM
GI50 [9]: 1720 nM
GI50 [10]: 13800 nM
GI50 [11]: 4540 nM
GI50 [12]: 1570 nM
GI50 [13]: 1790 nM
GI50 [14]: 960 nM
GI50 [15]: 1610 nM
GI50 [16]: 1710 nM
GI50 [17]: 1890 nM
GI50 [18]: 1840 nM
GI50 [19]: 1690 nM
GI50 [20]: 5690 nM
GI50 [21]: 1630 nM
GI50 [22]: 2590 nM
GI50 [23]: 1950 nM
GI50 [24]: 1550 nM
GI50 [25]: 1790 nM
GI50 [26]: 1700 nM
GI50 [27]: 2030 nM
GI50 [28]: 1840 nM
GI50 [29]: 1890 nM
GI50 [30]: 3380 nM
GI50 [31]: 2900 nM
GI50 [32]: 11900 nM
GI50 [33]: 1460 nM
GI50 [34]: 1900 nM
GI50 [35]: 1410 nM
GI50 [36]: 1420 nM
pEC50 [37]: 5.70
